Only some compounds are listed: those with a hit (about 1.7% of all), similar ones and a draw of the others.
Runt-SMMHC FRET: Runt domain-CBFb-SMMHC interaction inhibition; Q01196+Q13951; Cerulean-Runt/Venus-CBFb-SMMHC FRET ratio 530/480, 1 h; inhibition, % at 20 µM; hit rate 0.74% among 220,000; AID 1434;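 active = mean inhibition across duplicate retests at 20 µM reaching about 50%, limit read from the data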;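 note: inhibitors lower the FRET ratio by blocking Runt binding to CBFb-SMMHC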
Hck-Nef inh: human Hck-Nef kinase inhibition | P08631 | inhibition, % at 20 µM | AID 463187 | Recombinant Hck-YEEI plus Nef, Z-Lyte FRET kinase assay | hit rate 0.68% among 220,000;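 active = Hck-Nef kinase inhibition above about 50%, limit read from the data; inactive = inhibition below that limit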
Target sequence (P08631 whole entry, looked up): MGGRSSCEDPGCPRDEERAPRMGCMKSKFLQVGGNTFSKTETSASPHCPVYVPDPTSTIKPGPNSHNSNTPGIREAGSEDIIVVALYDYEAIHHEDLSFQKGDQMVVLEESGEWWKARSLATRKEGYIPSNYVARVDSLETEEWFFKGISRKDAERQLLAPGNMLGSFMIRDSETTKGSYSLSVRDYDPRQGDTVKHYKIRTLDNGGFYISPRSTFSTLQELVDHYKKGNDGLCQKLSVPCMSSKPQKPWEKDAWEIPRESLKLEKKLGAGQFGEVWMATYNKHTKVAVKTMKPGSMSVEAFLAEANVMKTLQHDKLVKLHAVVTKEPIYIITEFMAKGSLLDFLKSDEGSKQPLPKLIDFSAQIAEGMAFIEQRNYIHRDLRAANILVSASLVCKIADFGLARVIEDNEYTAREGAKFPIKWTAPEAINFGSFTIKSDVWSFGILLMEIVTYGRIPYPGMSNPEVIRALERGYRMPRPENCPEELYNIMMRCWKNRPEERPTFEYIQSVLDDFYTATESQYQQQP
RanGTP-Imp inh: inhibitors of RanGTP-importin-beta interaction, primary screen, biochemical, FRET, CFP-Ran, YFP-importin-beta, homogeneous. cell-free CFP-Ran/YFP-importin-beta FRET ratio. inhibition, % (no concentration beside the values). hit rate 1.1% among 300,000;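 active = more than half of the replicate wells show a fall in the fluorescence ratio signal beyond about 16%, limit read from the data, passing the limit was not always enough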
Runt-CBFb FRET: inhibitors of human RUNX1 Runt domain binding to CBFb; Q01196+Q13951; Cerulean-Runt/Venus-CBFb FRET ratio 530/480, 1 h; inhibition, % at 20 µM; hit rate 0.46% among 220,000; AID 1496;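 active = inhibition over about 50% at 20 µM in the single-dose screen, limit read from the data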
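Assay system: Cerulean-Runt domain fusion protein, energy donor; Signal: fluorescence energy transfer, 422 nm excitation, 530/480 nm emission; Timing: 1 h compound exposure, room temperature; Control set: unlabeled CBFb; Medium: Tris buffer pH 7.5 with salts and BSA; Compound: single test concentration of 20 µM, 1% DMSO final; Probe or stimulus: Venus-CBFb 100 nM.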
Hck-Nef confirm: Hck-Nef kinase inhibition, confirmation. shares compounds with Hck-Nef inh. Recombinant Hck-YEEI:Nef, Z-Lyte FRET kinase assay. calls only at 10 µM. hit rate 28% among 1,300. AID 463188;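 active = average inhibition of at least 50%, with Z-scores no higher than 3 in both the phospho-tyrosine peptide and fluorescence counterscreens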
A number is an active result; i = inactive; ? = inconclusive; nt = no result given; + = active, no number.

SMILES	Runt-SMMHC FRET	Hck-Nef inh	RanGTP-Imp inh	Runt-CBFb FRET	Hck-Nef confirm
O=C(CSc1ncnc2c1oc1ccccc12)Nc1nccs1	i	79.0	i	i	i
COc1c(-c2ccc(O)cc2)oc2cc(O)cc(O)c2c1=O	i	53.3	nt	i	i
COc1ccc(/C=N/Nc2cn[nH]c(=O)c2Cl)cc1	i	72	i	i	+
COc1cc(CC(C#N)(CO)c2nc3ccccc3[nH]2)ccc1OC(F)F (centres undefined)	i	i	i	i	nt
COc1cc(/C=C(/C#N)c2nc3ccccc3[nH]2)ccc1OCc1ccc(C(=O)O)o1	63	56	i	i	+
COC(=O)C1=CN(CC2CCCO2)C=C(C(=O)OC)C1c1cc(OC)c(OC)c(OC)c1 (centres undefined)	92.7	i	i	i	nt
CCOC(=O)Cc1csc(NC(=O)COc2ccc(C)c(C)c2)n1	nt	53	i	nt	i
COc1ccc(-c2cc3ccccc3oc2=O)cc1NC(=S)NC(=O)c1ccc2c(c1)OCCO2	i	51	?	nt	+
O=c1cc(-c2ccc(O)c(-c3c(O)cc(O)c4c(=O)cc(-c5ccc(O)cc5)oc34)c2)oc2cc(O)cc(O)c12	i	52.7	i	i	+
Nc1c(Cl)ncnc1N/N=C/c1ccc2ccccc2n1	i	i	nt	i	nt
O=C(N1CCCC1)N1CCN(S(=O)(=O)c2ccccc2)CC1	nt	nt	i	nt	nt
CCOc1ccc2nc(NCCCO)[nH]c2c1	i	i	i	i	nt
Cc1ccc(C(C)C)c(OCC(=O)N/N=C/c2ccc(S(=O)(=O)O)o2)c1	i	i	i	i	nt
CC(C)C(NC(=O)c1cccs1)C(=O)NC1CCCCC1 (centres undefined)	nt	nt	i	nt	nt
COc1ccc(C2=NN(C(=O)c3ccco3)C(c3cc4ccccc4nc3Cl)C2)cc1 (centres undefined)	i	50.9	i	i	i
O=C(O)C(Cc1c[nH]c2ccccc12)N1C(=O)C2C3c4ccccc4C(c4ccccc43)C2C1=O (centres undefined)	i	i	i	i	nt
Cc1ccsc1/C=N\Nc1cn[nH]c(=O)c1Cl	i	74	i	i	+
Cc1cn(-c2cc(C(=O)Nc3ccc(C)c(NC(=O)C(=O)c4c[nH]c5ccccc45)c3)cc(C(F)(F)F)c2)cn1	i	55.4	i	i	i
Cc1ccccc1OCCn1c(S(=O)(=O)O)nc2c(N)ncnc21	nt	nt	i	nt	nt
O=c1c(-c2c(O)cc(O)c3c(=O)cc(-c4ccc(O)cc4)oc23)c(-c2ccc(O)cc2)oc2cc(O)cc(O)c12	i	66.2	nt	i	i
CCCCn1c(N)c(N(Cc2ccccc2OC)C(=O)CN2C(=O)NC3(CCCC3)C2=O)c(=O)[nH]c1=O	nt	nt	i	nt	nt
COc1ccccc1-n1cnc2cc(NCc3ccccc3O)ccc21	i	i	42	i	nt
CCOC(=O)C(NC(=O)CC)(Nc1sc2c(c1C(=O)OC)CCN(C)C2)C(F)(F)F (centres undefined)	i	i	37.8	i	nt
Cc1ccc2nc3c(cc(C(=O)NCC4CCCO4)c(=N)n3CCCOC(C)C)c(=O)n2c1 (centres undefined)	i	182	nt	i	i
CC(=O)N1CCc2c(sc(NC(=O)Cc3ccc(F)cc3)c2C#N)C1	nt	nt	i	nt	nt
SMILES	Runt-SMMHC FRET	Hck-Nef inh	RanGTP-Imp inh	Runt-CBFb FRET	Hck-Nef confirm
Nc1nccnc1C(=O)OCC(=O)NNC(=O)c1ccccc1	nt	nt	i	nt	nt
COc1cccc(N2CC(C(=O)Nc3nnc(SCC(=O)Nc4cc(C)on4)s3)CC2=O)c1 (centres undefined)	i	52	i	i	+
CCN(CCO)c1nc(SC)nc2c1sc1nc(-c3ccco3)c3c(c12)CCC3	i	67.7	i	i	i
COc1ccc(-c2cc3ccccc3oc2=O)cc1NC(=O)c1ccc(Br)o1	i	77	?	i	i
Cc1cc(-c2cccs2)c(C#N)c(=S)[nH]1	i	i	i	i	nt
Cn1cccc1/C=C(/C#N)C(N)=S	i	i	i	i	nt
COc1ccc(/C=C/C(=O)Oc2ccc(C)cc2)cc1	nt	nt	i	nt	nt
COc1ccc(-c2cc3ccccc3oc2=O)cc1NC(=O)c1ccc([N+](=O)[O-])o1	i	i	i	i	nt
CCOC(=O)N1CCN(C(=O)c2ccc3c(=O)n(-c4ccc(F)cc4)c(=S)[nH]c3c2)CC1	i	53	i	i	i
Brc1ccc(-c2ccc(/C=N/Nc3nncc(-c4ccccc4)n3)o2)cc1	i	i	i	i	nt
CC(C)NC(=O)NC(=O)COC(=O)c1ccccc1F	i	i	?	i	nt
CCN(CC)c1ccc(/C=N/N2CCN(Cc3ccccc3)CC2)cc1	i	57	i	i	i
CCOC(=O)Cc1nn(Cc2nc(-c3ccc(C#N)cc3)cs2)c(=O)c2ccccc12	i	i	i	i	nt
N#Cc1cccc(NC(=O)COC(=O)c2cccc(N3C(=O)c4ccccc4C3=O)c2)c1	i	56.3	i	i	i
CCCn1nc(NC(=O)c2ccncc2)c2cc3ccccc3nc21	i	i	i	i	nt
S=C(NN=C(C1CC1)C1CC1)Nc1ccccc1	i	i	?	i	nt
Cc1cccn2c(=O)c3cc(C(=O)NCc4ccco4)c(=N)n(C4CCCC4)c3nc12	nt	nt	130	nt	nt
CCCCN(CCCNC(=O)C1CCN(S(=O)(=O)CC)CC1)c1ccccc1	i	i	21.8	i	nt
O=C(Nc1ccc2nc(-c3ccccn3)c(-c3ccccn3)nc2c1)N1CCOCC1	i	i	20	i	nt
CC1CCCN(C(=O)CSCC(=O)N=c2sc3ccccc3n2C)C1 (centres undefined)	i	i	i	i	nt
CC(=O)Nc1sc(N/N=C\c2ccc(O)cc2)nc1-c1cccs1	i	59.6	i	i	i
COc1ccc(NC(=O)CN2C(=O)/C(=C3\SC(=S)N(C4CCS(=O)(=O)C4)C3=O)c3ccccc32)cc1 (centres undefined)	i	99	i	i	+
N#Cc1ccc(/C=C\c2nccc3c2[nH]c2ccccc23)cc1	i	57.3	102.7	i	i
O=C(O)CCC(=O)N1CCN(c2nc(-c3ccccc3)c3ccccc3n2)CC1	nt	nt	i	nt	nt
CCOC(=O)COc1ccc(/C=C2/SC(=Nc3ccccc3)N(Cc3cccnc3)C2=O)cc1OC	i	70.9	i	i	i
SMILES	Runt-SMMHC FRET	Hck-Nef inh	RanGTP-Imp inh	Runt-CBFb FRET	Hck-Nef confirm
COc1ccc(-c2nc(-c3ccc(O)cc3O)cs2)cc1OC	i	61	i	i	+
CCn1cc(S(=O)(=O)NCc2ccc(OC)cc2)cn1	nt	nt	i	nt	nt
O=C(NCCC1=CCCCC1)c1cc(-c2ccccn2)nc2ccccc12	i	60	i	i	i
CCCN(CC(=O)Nc1ccccc1C)C(=O)C1CCN(C(=O)Nc2ccccc2)CC1	nt	nt	i	nt	nt
Cc1ccc(C(=O)Cn2nnc3ccccc32)cc1[N+](=O)[O-]	i	i	i	i	nt
CCOC(=O)/C(C#N)=C/c1c(N2CCCCCC2)nc2ccccn2c1=O	nt	nt	i	nt	nt
